ChEMBL document CHEMBL3865797, “Design, synthesis and biological evaluation of berberine-benzimidazole hybrids as new type of potentially DNA-targeting antimicrobial agents” (Eur J Med Chem, 2016)
Converted amounts (≈) assume the structure as drawn.

Assays:
Escherichia coli = experiment: Antibacterial activity against Escherichia coli JM109 measured after 24 hrs by two-fold serial dilution method; format: functional; settings: JM109, 24 h
Summary of the method: (§1)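 MIC by two-fold serial broth microdilution in 96-well plates, following NCCLS recommendations. Chloromycin, norfloxacin and fluconazole serve as reference drugs. The MIC is read as the lowest concentration that inhibits growth, in µg/mL.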

Pseudomonas aeruginosa = experiment: Antibacterial activity against Pseudomonas aeruginosa measured after 24 hrs by two-fold serial dilution method; format: functional; summary of the method: as §1
Micrococcus luteus = experiment: Antibacterial activity against Micrococcus luteus ATCC 4698 measured after 24 hrs by two-fold serial dilution method; format: functional; settings: NCTC 2665, 24 h; summary of the method: as §1
[1] = Antifungal activity against Saccharomyces cerevisiae measured after 24 hrs by two-fold serial dilution method; format: functional; summary of the method: as §1
Candida albicans = experiment: Antifungal activity against Candida albicans ATCC 76615 measured after 24 hrs by two-fold serial dilution method; format: functional; settings: ATCC 76615, 24 h; summary of the method: as §1
Proteus vulgaris = experiment: Antibacterial activity against Bacillus proteus ATCC 13315 measured after 24 hrs by two-fold serial dilution method; format: functional; settings: ATCC 13315, 24 h; summary of the method: as §1
Bacillus subtilis = experiment: Antibacterial activity against Bacillus subtilis measured after 24 hrs by two-fold serial dilution method; format: functional; summary of the method: as §1
Staphylococcus aureus [2] = experiment: Antibacterial activity against methicillin-resistant Staphylococcus aureus N315 measured after 24 hrs by two-fold serial dilution method; format: functional; settings: N315, 24 h
Summary of the method: (§2)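 Two-fold serial dilution in 96-well microtest plates following NCCLS guidance (micro broth dilution). Chloromycin and norfloxacin serve as positive controls. MIC is reported in µg/mL.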

[3] = Antifungal activity against Candida utilis measured after 24 hrs by two-fold serial dilution method; format: functional; settings: Cyberlindnera jadinii; summary of the method: as §1
Staphylococcus aureus [4] = experiment: Antibacterial activity against Staphylococcus aureus ATCC 25923 measured after 24 hrs by two-fold serial dilution method; format: functional; settings: ATCC 25923, 24 h; summary of the method: as §1
Aspergillus flavus = experiment: Antifungal activity against Aspergillus flavus measured after 24 hrs by two-fold serial dilution method; format: functional; summary of the method: as §1
Salmonella typhi = experiment: Antibacterial activity against Salmonella typhi measured after 24 hrs by two-fold serial dilution method; format: functional, Salmonella enterica subsp. enterica serovar Typhi; settings: Salmonella enterica; summary of the method: as §2

Compound | MIC (Escherichia coli) | MIC (Pseudomonas aeruginosa) | MIC (Micrococcus luteus) | MIC80 [1] | MIC80 (Candida albicans) | MIC (Proteus vulgaris) | MIC (Bacillus subtilis) | MIC (Staphylococcus aureus [2]) | MIC80 [3] | MIC (Staphylococcus aureus [4]) | MIC80 (Aspergillus flavus) | MIC (Salmonella typhi)
CCn1c(COc2c(OC)ccc3cc4[n+](cc23)CCc2cc3c(cc2-4)OCO3)nc2ccccc21.[Cl-] | 64 mg/L | 512 mg/L | 64 mg/L | 512 mg/L | 512 mg/L | 512 mg/L | 512 mg/L | 128 mg/L | 128 mg/L | 512 mg/L | 256 mg/L | 512 mg/L
COc1ccc2cc3[n+](cc2c1OCc1nc2ccccc2n1Cc1ccc([N+](=O)[O-])cc1)CCc1cc2c(cc1-3)OCO2.[Cl-] | 32 mg/L | 512 mg/L | 32 mg/L | 128 mg/L | 128 mg/L | 32 mg/L | 512 mg/L | 512 mg/L | 32 mg/L | 64 mg/L | 64 mg/L | 256 mg/L
CCCCCCCCCCCCCCCCCCn1c(COc2c(OC)ccc3cc4[n+](cc23)CCc2cc3c(cc2-4)OCO3)nc2ccccc21.[Cl-] | 512 mg/L | 512 mg/L | 512 mg/L | 512 mg/L | 512 mg/L | 64 mg/L | 512 mg/L | 512 mg/L | 128 mg/L | 512 mg/L | 512 mg/L | 256 mg/L
CCCCCCCCn1c(COc2c(OC)ccc3cc4[n+](cc23)CCc2cc3c(cc2-4)OCO3)nc2ccccc21.[Cl-] | 512 mg/L | 8 mg/L | 64 mg/L | 512 mg/L | 16 mg/L | 512 mg/L | 8 mg/L | 64 mg/L | 32 mg/L | 8 mg/L | 256 mg/L | 32 mg/L
OC(Cn1cncn1)(Cn1cncn1)c1ccc(F)cc1F [FLUCONAZOLE] |  |  |  | 16 mg/L (≈ 52.2 µM) | 1 mg/L (≈ 3.27 µM) |  |  |  | 8 mg/L (≈ 26.1 µM) |  | 256 mg/L (≈ 836 µM) | 
CCCCCCCCCCn1c(COc2c(OC)ccc3cc4[n+](cc23)CCc2cc3c(cc2-4)OCO3)nc2ccccc21.[Cl-] | 32 mg/L | 16 mg/L | 32 mg/L | 512 mg/L | 8 mg/L | 512 mg/L | 32 mg/L | 16 mg/L | 8 mg/L | 16 mg/L | 8 mg/L | 2 mg/L
O=C(N[C@H](CO)[C@H](O)c1ccc([N+](=O)[O-])cc1)C(Cl)Cl [CHLORAMPHENICOL] | 32 mg/L (≈ 99 µM) | 32 mg/L (≈ 99 µM) | 8 mg/L (≈ 24.8 µM) |  |  | 32 mg/L (≈ 99 µM) | 32 mg/L (≈ 99 µM) | 16 mg/L (≈ 49.5 µM) |  | 16 mg/L (≈ 49.5 µM) |  | 32 mg/L (≈ 99 µM)
COc1ccc2cc3[n+](cc2c1OCc1nc2ccc(F)cc2[nH]1)CCc1cc2c(cc1-3)OCO2.[Cl-] | 32 mg/L | 256 mg/L | 16 mg/L | 256 mg/L | 512 mg/L | 16 mg/L | 256 mg/L | 512 mg/L | 64 mg/L | 8 mg/L | 32 mg/L | 16 mg/L
COc1ccc2cc3[n+](cc2c1OCc1nc2ccccc2n1Cc1ccccc1F)CCc1cc2c(cc1-3)OCO2.[Cl-] | 128 mg/L | 512 mg/L | 8 mg/L | 128 mg/L | 512 mg/L | 128 mg/L | 256 mg/L | 512 mg/L | 4 mg/L | 2 mg/L | 8 mg/L | 4 mg/L
CCCn1c(COc2c(OC)ccc3cc4[n+](cc23)CCc2cc3c(cc2-4)OCO3)nc2ccccc21.[Cl-] | 256 mg/L | 64 mg/L | 32 mg/L | 512 mg/L | 64 mg/L | 256 mg/L | 64 mg/L | 4 mg/L | 16 mg/L | 128 mg/L | 16 mg/L | 4 mg/L
CCCCCn1c(COc2c(OC)ccc3cc4[n+](cc23)CCc2cc3c(cc2-4)OCO3)nc2ccccc21.[Cl-] | 128 mg/L | 64 mg/L | 32 mg/L | 512 mg/L | 32 mg/L | 128 mg/L | 32 mg/L | 16 mg/L | 8 mg/L | 64 mg/L | 16 mg/L | 4 mg/L
COc1ccc2cc3[n+](cc2c1OCc1nc2ccc(Cl)cc2[nH]1)CCc1cc2c(cc1-3)OCO2.[Cl-] | 512 mg/L | 512 mg/L | 128 mg/L | 512 mg/L | 512 mg/L | 32 mg/L | 512 mg/L | 256 mg/L | 256 mg/L | 64 mg/L | 32 mg/L | 64 mg/L
CCCCCCCCCCCCn1c(COc2c(OC)ccc3cc4[n+](cc23)CCc2cc3c(cc2-4)OCO3)nc2ccccc21.[Cl-] | 16 mg/L | 512 mg/L | 128 mg/L | 512 mg/L | 16 mg/L | 512 mg/L | 512 mg/L | 128 mg/L | 16 mg/L | 8 mg/L | 128 mg/L | 8 mg/L
COc1ccc2cc3[n+](cc2c1OCc1nc2ccccc2n1Cc1ccc(Cl)cc1Cl)CCc1cc2c(cc1-3)OCO2.[Cl-] | 16 mg/L | 32 mg/L | 16 mg/L | 512 mg/L | 512 mg/L | 8 mg/L | 512 mg/L | 4 mg/L | 2 mg/L | 64 mg/L | 16 mg/L | 16 mg/L
COc1ccc2cc3[n+](cc2c1OCc1nc2ccccc2n1Cc1ccc(F)cc1)CCc1cc2c(cc1-3)OCO2.[Cl-] | 512 mg/L | 512 mg/L | 512 mg/L | 256 mg/L | 512 mg/L | 32 mg/L | 512 mg/L | 512 mg/L | 8 mg/L | 512 mg/L | 16 mg/L | 8 mg/L
COc1ccc2cc3[n+](cc2c1OCc1nc2ccccc2n1Cc1cccc(Cl)c1)CCc1cc2c(cc1-3)OCO2.[Cl-] | 512 mg/L | 256 mg/L | 16 mg/L | 512 mg/L | 512 mg/L | 128 mg/L | 512 mg/L | 512 mg/L | 16 mg/L | 512 mg/L | 32 mg/L | 256 mg/L
CCn1cc(C(=O)O)c(=O)c2cc(F)c(N3CCNCC3)cc21 [NORFLOXACIN] | 1 mg/L (≈ 3.13 µM) | 16 mg/L (≈ 50.1 µM) | 2 mg/L (≈ 6.26 µM) |  |  | 8 mg/L (≈ 25.1 µM) | 4 mg/L (≈ 12.5 µM) | 8 mg/L (≈ 25.1 µM) |  | 2 mg/L (≈ 6.26 µM) |  | 4 mg/L (≈ 12.5 µM)
